Data: ChEMBL document CHEMBL1124054, “Synthesis and biological activity of ketomethylene-containing nonapeptide analogues of snake venom angiotensin converting enzyme inhibitors” (J Med Chem, 1988)
Non-standard residues stand in square brackets, D forms with d. Residues, ends and D or L forms follow the SMILES beside them. pGlu = O=C1CC[C@@H](C(=O)O)N1; Nle = CCCC[C@H](N)C(=O)O

Key:
[1] = biological target: T1, Angiotensin-converting enzyme (Rattus norvegicus, UniProt P47820); experiment: Inhibition of Angiotensin I converting enzyme in normotensive rat; assay type: functional; conditions: read-out: I50 (converted)
T1 sequence (P47820 whole entry): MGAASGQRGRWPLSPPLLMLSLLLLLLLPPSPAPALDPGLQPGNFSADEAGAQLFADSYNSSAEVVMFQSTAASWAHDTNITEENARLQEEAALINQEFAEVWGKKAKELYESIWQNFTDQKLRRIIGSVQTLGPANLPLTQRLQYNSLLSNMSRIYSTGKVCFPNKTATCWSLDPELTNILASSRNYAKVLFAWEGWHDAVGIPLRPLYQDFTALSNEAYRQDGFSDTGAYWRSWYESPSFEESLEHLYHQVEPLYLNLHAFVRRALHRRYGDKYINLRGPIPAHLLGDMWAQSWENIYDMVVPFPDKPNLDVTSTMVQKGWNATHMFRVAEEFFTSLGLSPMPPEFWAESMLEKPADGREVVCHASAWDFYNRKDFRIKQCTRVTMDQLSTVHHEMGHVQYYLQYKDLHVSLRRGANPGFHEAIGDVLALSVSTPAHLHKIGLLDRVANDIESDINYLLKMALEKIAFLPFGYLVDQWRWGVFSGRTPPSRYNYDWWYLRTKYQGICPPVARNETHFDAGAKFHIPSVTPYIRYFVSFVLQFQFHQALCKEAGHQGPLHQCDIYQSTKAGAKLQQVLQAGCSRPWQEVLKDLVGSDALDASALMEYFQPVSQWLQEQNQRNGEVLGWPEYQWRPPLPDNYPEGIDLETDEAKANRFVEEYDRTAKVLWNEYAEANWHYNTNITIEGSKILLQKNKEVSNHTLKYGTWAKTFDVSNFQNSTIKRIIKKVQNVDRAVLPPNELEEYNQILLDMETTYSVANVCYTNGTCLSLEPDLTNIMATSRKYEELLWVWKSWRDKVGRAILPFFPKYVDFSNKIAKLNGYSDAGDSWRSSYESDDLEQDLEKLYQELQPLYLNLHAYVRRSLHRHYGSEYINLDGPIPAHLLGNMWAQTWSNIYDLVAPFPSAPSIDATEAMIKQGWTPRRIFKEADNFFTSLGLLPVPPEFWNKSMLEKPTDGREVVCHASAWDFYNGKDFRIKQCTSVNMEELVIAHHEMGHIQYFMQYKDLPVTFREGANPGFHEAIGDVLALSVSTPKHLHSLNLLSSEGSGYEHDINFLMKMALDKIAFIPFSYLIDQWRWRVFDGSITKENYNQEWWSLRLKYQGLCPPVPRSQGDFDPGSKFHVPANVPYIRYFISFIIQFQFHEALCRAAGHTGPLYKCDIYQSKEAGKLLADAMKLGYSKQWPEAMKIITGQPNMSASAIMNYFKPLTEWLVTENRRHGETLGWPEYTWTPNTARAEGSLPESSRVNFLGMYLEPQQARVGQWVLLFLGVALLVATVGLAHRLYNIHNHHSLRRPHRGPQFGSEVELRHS

[2] = biological target: Angiotensin-converting enzyme (Oryctolagus cuniculus) (UniProt P12822); experiment: Inhibition of Angiotensin I converting enzyme from rabbit lung; conditions: read-out: I50
Rattus norvegicus [3] = experiment: Inhibition of angiotensin I induced blood pressure in normotensive anesthetized rats at 100 ug/kg (i.v.) for 1.5 min; assay type: functional
In short: (§1)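 Male Sprague-Dawley normotensive rats (290-540 g), pentobarbital-anesthetized (50 mg/kg ip), intubated. Jugular vein cannulated for iv dosing and carotid artery for blood pressure. Control pressor response to angiotensin I (175 ng/kg iv) taken after vehicle (1 mL/kg). Compound given iv in distilled water or 5% sodium bicarbonate. Angiotensin I challenge repeated at 1.5 to 75 min, rise in pressure compared with control.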

Rattus norvegicus [4] = experiment: Inhibition of angiotensin I induced blood pressure in normotensive anesthetized rats at 100 ug/kg (i.v.) for 10 min; assay type: functional; in short: as §1
Rattus norvegicus [5] = experiment: Inhibition of angiotensin I induced blood pressure in normotensive anesthetized rats at 100 ug/kg (i.v.) for 30 min; assay type: functional; in short: as §1
Rattus norvegicus [6] = experiment: Inhibition of angiotensin I induced blood pressure in normotensive anesthetized rats at 100 ug/kg (i.v.) for 5 min; assay type: functional; in short: as §1
Rattus norvegicus [7] = experiment: Inhibition of angiotensin I induced blood pressure in normotensive anesthetized rats at 100 ug/kg (i.v.) for 60 min; assay type: functional; in short: as §1
Rattus norvegicus [8] = experiment: Inhibition of angiotensin I induced blood pressure in normotensive anesthetized rats at 100 ug/kg (i.v.) for 75 min; assay type: functional; in short: as §1
Rattus norvegicus [9] = experiment: Inhibition of angiotensin I induced blood pressure in normotensive anesthetized rats at 30 ug/kg (i.v.) for 1.5 min; assay type: functional; in short: as §1
Rattus norvegicus [10] = experiment: Inhibition of angiotensin I induced blood pressure in normotensive anesthetized rats at 30 ug/kg (i.v.) for 10 min; assay type: functional; in short: as §1
Rattus norvegicus [11] = experiment: Inhibition of angiotensin I induced blood pressure in normotensive anesthetized rats at 30 ug/kg (i.v.) for 30 min; assay type: functional; in short: as §1
Rattus norvegicus [12] = experiment: Inhibition of angiotensin I induced blood pressure in normotensive anesthetized rats at 30 ug/kg (i.v.) for 5 min; assay type: functional; in short: as §1
Rattus norvegicus [13] = experiment: Inhibition of angiotensin I induced blood pressure in normotensive anesthetized rats at 3 ug/kg (i.v.) for 1.5 min; assay type: functional; in short: as §1
Rattus norvegicus [14] = experiment: Inhibition of angiotensin I induced blood pressure in normotensive anesthetized rats at 3 ug/kg (i.v.) for 10 min; assay type: functional; in short: as §1
Rattus norvegicus [15] = experiment: Inhibition of angiotensin I induced blood pressure in normotensive anesthetized rats at 3 ug/kg (i.v.) for 5 min; assay type: functional; in short: as §1

NCCCC[C@H](NC(=O)[C@@H]1CCC(=O)N1)C(=O)N[C@@H](Cc1ccccc1)C(=O)NCC(=O)N1CCC[C@H]1C(=O)O ([pGlu]KFGP-OH)
IC50 [1]: 179 nM

CC[C@H](C)[C@H](NC(=O)[C@H](CCC(N)=O)NC(=O)[C@@H]1CCCN1C(=O)CNC(=O)[C@@H]1CCCN1C(=O)[C@H](Cc1c[nH]c2ccccc12)NC(=O)[C@@H]1CCC(=O)N1)C(=O)N1CCC[C@H]1C(=O)N1CCC[C@H]1C(=O)O ([pGlu]WPGPQIPP-OH)
IC50 [2]: 1900 nM

C[C@H](NC(=O)[C@H](Cc1ccccc1)NC(=O)[C@H](CCCCN)NC(=O)[C@@H]1CCCN1C(=O)[C@H](CCCN=C(N)N)NC(=O)[C@@H]1CCCN1C(=O)[C@H](Cc1c[nH]c2ccccc12)NC(=O)[C@@H]1CCC(=O)N1)C(=O)N1CCC[C@H]1C(=O)O ([pGlu]WPRPKFAP-OH)
IC50 [2]: 50 nM

CC[C@H](C)[C@H](NC(=O)[C@H](CCC(N)=O)NC(=O)[C@@H]1CCCN1C(=O)[C@H](CCCN=C(N)N)NC(=O)[C@@H]1CCCN1C(=O)[C@H](Cc1ccc(O)cc1)NC(=O)[C@@H]1CCC(=O)N1)C(=O)N1CCC[C@H]1C(=O)N1CCC[C@H]1C(=O)O ([pGlu]YPRPQIPP-OH)
IC50 [2]: 2600 nM

CCCC[C@H](NC(=O)[C@@H]1CCC(=O)N1)C(=O)N[C@@H](Cc1ccccc1)C(=O)N[C@@H](C)C(=O)N1CCC[C@H]1C(=O)O ([pGlu][Nle]FAP-OH)
IC50 [1]: 359 nM

C[C@H](CS)C(=O)N1CCC[C@H]1C(=O)O [CAPTOPRIL]
Inhibition over time (Rattus norvegicus [3]): 71.5%
Inhibition over time (Rattus norvegicus [4]): 51.1%
Inhibition over time (Rattus norvegicus [5]): 27.3%
Inhibition over time (Rattus norvegicus [6]): 83.5%
Inhibition over time (Rattus norvegicus [7]): 1.8%
Inhibition over time (Rattus norvegicus [8]): 0%
Inhibition over time (Rattus norvegicus [9]): 78.3%
Inhibition over time (Rattus norvegicus [10]): 8.3%
Inhibition over time (Rattus norvegicus [11]): 0%
Inhibition over time (Rattus norvegicus [12]): 60.5%
Inhibition over time (Rattus norvegicus [13]): 18.7%
Inhibition over time (Rattus norvegicus [14]): 0%
Inhibition over time (Rattus norvegicus [15]): 8.3%

CC[C@H](C)[C@H](NC(=O)[C@H](CCC(N)=O)NC(=O)[C@@H]1CCCN1C(=O)[C@H](CCCNC(=N)N)NC(=O)[C@@H]1CCCN1C(=O)[C@H](Cc1c[nH]c2ccccc12)NC(=O)[C@@H]1CCC(=O)N1)C(=O)N1CCC[C@H]1C(=O)N1CCC[C@H]1C(=O)O [TEPROTIDE]
IC50 [2]: 1100 nM
